Assay outcomes (PubChem BioAssay)
An excerpt weighted towards active compounds, which were near 3.1% of everything screened.
CHO parental Ca: signal in parental CHO cells, OX1R antagonist counter-screen; parental CHO-K1, ATP-induced calcium, Fluo-8 fluorescence; inhibition, % at 5.6 µM; actives 0.63% (n = 330,000);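 active = inhibition above that plate's mean sample inhibition plus 3 SD, cut at about 26% in these data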;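 also: 0% = ATP-challenged DMSO wells and 100% = DMSO wells without ATP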
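Test system: untransfected parental CHO cell line. Compound: one dose, 5.6 µM nominal. Detection: intracellular calcium via Fluo-8 no-wash fluorescent dye. Measure: % inhibition. Benchmarks: ATP-challenged DMSO wells low, unchallenged DMSO wells high.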
OX1R antag-1: blocks the human orexin 1 receptor | O43613 | OX1R-expressing cells, FRET antagonist read-out | inhibition, % at 6.6 µM | actives 1.8% (n = 330,000) | AID 485270; in the data active = inhibition mostly above about 38%, no sharp cut-off; inactive = mostly below about 40%;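 also: 0% = agonist challenge alone and 100% = reference antagonist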
OX1R antag-2: blocks the human orexin 1 receptor; inhibition, % at 5 µM; O43613; actives 0.43% (n = 330,000); CHO/OX1R cells, Fluo-8 calcium fluorescence, orexin A;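 active = inhibition above its plate's threshold, mean inhibition of all tested compounds on the plate plus 3 SD, cut at about 37% in these data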;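 also: 0% = orexin A challenge wells and 100% = SB-334867-A antagonist wells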
GalR3 antag: antagonists of human GalR3. O60755. HEK293 GalR3-CNG cAMP membrane potential fluorescence; galR3 body fused to GalR1 C-terminus. inhibition, % at 3 µM. actives 0.44% (n = 360,000);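 active = inhibition above the screen-wide average plus 3 SD, cut at about 13% in these data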;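 also: forskolin and galanin both at EC90 stimulate the cells; cAMP rise reported by CNG channel membrane potential dye signal; 0% = forskolin plus galanin with DMSO and 100% = forskolin alone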
Target sequence (O60755 1-299 limits assumed): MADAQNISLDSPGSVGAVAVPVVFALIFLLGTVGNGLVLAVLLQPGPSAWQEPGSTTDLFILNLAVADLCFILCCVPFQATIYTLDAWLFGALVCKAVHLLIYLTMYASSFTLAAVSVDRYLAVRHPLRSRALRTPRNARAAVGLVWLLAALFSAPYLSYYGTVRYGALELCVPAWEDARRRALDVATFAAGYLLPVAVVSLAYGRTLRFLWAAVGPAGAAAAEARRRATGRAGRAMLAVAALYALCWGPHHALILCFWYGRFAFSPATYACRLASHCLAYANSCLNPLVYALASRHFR
GPR7 antagonist: blocks human GPR7 receptor signaling | P48145 | GPR7-expressing cells, fluorescence antagonist assay | inhibition, % at 4.4 µM | actives 1.1% (n = 290,000) | AID 1861; in the data active = inhibition above about 16%, passing the limit was not always enough;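 also: cells stimulated with the agonist NPW; 0% = agonist with vehicle and 100% = vehicle without agonist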
Target sequence (P48145 whole entry, looked up): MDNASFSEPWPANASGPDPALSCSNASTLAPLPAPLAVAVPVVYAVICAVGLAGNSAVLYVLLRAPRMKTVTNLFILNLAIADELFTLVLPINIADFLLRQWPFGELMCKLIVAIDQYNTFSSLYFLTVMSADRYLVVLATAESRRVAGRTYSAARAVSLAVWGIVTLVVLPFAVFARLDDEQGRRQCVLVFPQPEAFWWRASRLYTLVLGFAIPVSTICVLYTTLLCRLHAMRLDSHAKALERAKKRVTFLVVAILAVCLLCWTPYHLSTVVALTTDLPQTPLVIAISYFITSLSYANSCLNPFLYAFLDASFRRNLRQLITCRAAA
* = called active by the depositor; nt = no result shown.

SMILES	CHO parental Ca	OX1R antag-1	OX1R antag-2	GalR3 antag	GPR7 antagonist
C[C@@H]1ON(C)[C@H]2C[C@H]3c4cc(N5CCN(C)CC5)ccc4CCN3C[C@@H]12	nt	nt	nt	-5	nt
COc1ccc(C(=O)/C=C2\Sc3ccccc3N2C)cc1	-18	34	-5	-4	4
Cc1nc2nc[nH]n2c(=O)c1NS(=O)(=O)c1ccc([N+](=O)[O-])cc1	-9	44*	-8	-6	-18
CC(C)=CC(=O)NCC1CCN(C(=O)C(=O)c2cc3ccccc3o2)CC1	nt	nt	nt	0	nt
CNC(=O)/C(=C\c1ccc([N+](=O)[O-])cc1)NC(C)=O	-6	73*	-5	-4	0
CS(=O)(=O)c1ccc(C(=O)OCC(=O)NC23CC4CC(CC(C4)C2)C3)cc1[N+](=O)[O-]	68*	26	42*	-9	15
C#Cc1cccc(N2C(=O)C3C4C=CC(C3C2=O)C2C(=O)N(c3cccc(C#C)c3)C(=O)C42)c1 (centres undefined)	nt	nt	nt	-6	nt
c1ccc2c(c1)[nH]c1c(N3CCC4(CC3)OCCO4)ncnc12	60*	66*	37	nt	5
COc1ccccc1OCC(=O)Nc1ccc(-c2nnc(-c3ccco3)o2)cc1	-15	64*	-2	-3	-7
Cc1cccn2c(=O)c3cc(C(=O)NCC4CCCO4)c(=N)n(C4CCCC4)c3nc12 (centres undefined)	-2	59*	-26	6	-15
Cc1sc2ncnc(NCC3CCCO3)c2c1C (centres undefined)	1	20	-12	-4	7
C=C(C)c1nc(Oc2ccccc2)nc(Oc2ccccc2)n1	nt	nt	nt	-4	nt
CN(Cc1cccs1)C(=O)Cn1cnc2cc([N+](=O)[O-])ccc2c1=O	-2	40*	-17	-4	-8
COc1ccc(NC(=O)Cn2nnc(-c3ccccc3NS(=O)(=O)c3ccc(OC)cc3)n2)cc1	39*	32	30	-3	26*
O=C1c2ccccc2-c2cccnc21	-4	47*	-20	-7	-10
Clc1ccc(Nc2nnc(-c3ccc4c(c3)OCO4)o2)cc1	nt	nt	nt	-6	nt
NC(=O)c1ccc(N2CCCCCC2)c([N+](=O)[O-])c1	1	11	-5	-1	-17
COc1ccc2c(c1)[nH]c1c(N3CCN(Cc4ccc5c(c4)OCO5)CC3)ncnc12	11	49*	15	-2	4
CC(C)(C)C(=O)NC(=S)NNC(=O)c1sc2ccccc2c1Cl	40*	8	69*	nt	-8
CC1COC(=O)C(NNc2ccc(Cl)c(Cl)c2)=N1 (centres undefined)	6	1	1	-2	19*
O=C(Nc1cccc(Cl)c1)C1CCCN(S(=O)(=O)c2ccc(F)cc2)C1 (centres undefined)	-17	42*	-5	-7	-4
O=C(Cn1cnc2cc([N+](=O)[O-])ccc2c1=O)NC1CCS(=O)(=O)C1 (centres undefined)	-1	63*	-18	-1	-8
c1cnc2ncc3sccc3c2c1	46*	8	-3	-2	0
O=Nc1c(O)n(Cc2ccc(Cl)cc2)c2ccccc12	-21	7	-18	-3	8
COCCNC(=O)C1CCCN(S(=O)(=O)c2cccc3nsnc23)C1 (centres undefined)	-11	48*	-3	-1	5
SMILES	CHO parental Ca	OX1R antag-1	OX1R antag-2	GalR3 antag	GPR7 antagonist
COc1ccc(N2CCn3c2nc2c3c(=O)n(CCCc3ccccc3)c(=O)n2C)c(OC)c1	55*	12	3	-2	-8
Cc1cccc(C)c1N=Nc1c(C)cc(O)cc1C	60*	-1	6	-3	-31
Cc1cccc2c(N=NC(=O)c3ccc(NS(=O)(=O)c4cccs4)cc3)c(O)[nH]c12	-4	40*	14	5	nt
COc1cccc(-c2nc(NCc3ccccc3)c3ccccc3n2)c1O	-1	37*	-9	-8	-17
COc1ccc(S(=O)(=O)n2ccc(-c3ccc(OCCN(C)c4ccccn4)cc3)n2)cc1	12	20	0	-10	21*
O=C1c2ccccc2-n2c1nc1ccccc1c2=O	0	54*	13	-7	-12
CCc1nnc(NS(=O)(=O)c2ccc(NC(=S)NC(=O)/C=C/c3ccc(C(C)C)cc3)cc2)s1	44*	20	36	nt	-16
COC(=O)c1cccc(NC(=O)NC(=O)c2ccc(Cl)cc2)c1	1	9	-5	-2	-11
COc1cccc(Nc2nnc(SCc3cc([N+](=O)[O-])cc4c3OCOC4)s2)c1	5	68*	-17	0	-1
O=C1c2cccc3c(N4CCCCC4)ccc(c23)C(=O)N1CCO	16	12	21	-1	0
COc1cc(/C=N/NC(=O)c2ccc(C)nc2)cc([N+](=O)[O-])c1O	-16	43*	-24	0	8
FC(F)(F)c1ccccc1Cc1c(-c2ccc(Cl)cc2)nc2c3ccccc3ccn12	nt	nt	nt	-1	nt
O=C(C[C@H]1CC[C@@H](NC(=O)Cc2cccnc2)[C@@H](CO)O1)NCc1ccc2c(c1)OCO2	nt	nt	nt	3	nt
COc1ccc(-c2n(Cc3ccccc3)c3ccccc3[n+]2Cc2ccccc2)cc1	6	16	-17	-6	56*
COc1ccc(CC(=O)Nc2nc(-c3ccc(F)c(F)c3)cs2)cc1	7	13	-23	-9	4
Cc1ccc(C(C)C)cc1-n1nnc(-c2cccc(Cc3ccc4ccccc4c3)c2)c1C(C)O (centres undefined)	nt	nt	nt	5	nt
CCCCN1C(=O)/C(=C/C=C2\Oc3ccccc3N2CC)SC1=S	nt	nt	nt	-2	10
O=C(O)C1C2OC3C(OC(=O)C31)C2Br (centres undefined)	nt	nt	nt	-3	nt
CCOc1c(Br)cc(CNc2ccc3c(c2)OCCO3)cc1OC	-12	5	-8	-1	5
COc1ccc(OC)c(C(O)c2ncc(-c3ccccc3OC)[nH]2)c1 (centres undefined)	nt	nt	nt	-7	nt
CCC(CC)C(=O)N(C)c1c(C)nc2c(OCC(=O)C(C)(C)C)cccn12	nt	nt	nt	-7	nt
Cc1cc(C)cc(NC(=O)NC(C)C2CCCO2)c1 (centres undefined)	-9	37	7	-5	3
O=C(Nc1cccc(S(=O)(=O)N2CCCC2)c1)c1ccco1	-15	4	-23	-1	nt
O=C(c1ccc(F)cc1)C1CCN(CCCn2c(=O)[nH]c3ccccc32)CC1	nt	nt	nt	-8	nt
CCN(CC)c1ccc(NC(=O)/C=C/c2cc(Br)ccc2OC)cc1	-10	50*	-19	0	2
